Measurements published in ChEMBL document CHEMBL3758142, “Synthesis and antimalarial activity of quinones and structurally-related oxirane derivatives” (Eur J Med Chem, 2016).

Key:
Plasmodium falciparum = test: Antimalarial activity against chloroquine-sensitive NF54 isolated Plasmodium falciparum 3D7 infected in erythrocytes assessed as inhibition of parasitic growth after 48 hrs by optical microscopy; assay type: functional, organism-based; conditions: 3D7, 48 h
How it was run: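 P. falciparum 3D7 in erythrocytes at 1% initial parasitemia, 2% hematocrit. Samples dissolved in DMSO at 10 mg/mL stock, diluted in complete medium to seven test concentrations. Each dilution tested in triplicate; 48 h at 37 °C. Growth inhibition read by optical microscopy of well contents.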

[1] = Selectivity index, ratio of IC50 for MRC5 cells to IC50 for chloroquine-sensitive NF54 isolated Plasmodium falciparum 3D7; assay type: toxicity, cell-based; conditions: human; read-out: Ratio IC50
MRC5 = test: Cytotoxicity against human MRC5 cells assessed as cell growth inhibition after 48 hrs by alamar blue assay; assay type: cell-based; conditions: MRC5, 48 h
How it was run: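 Human MRC-5 fibroblasts kept in DMEM with 10% FBS, 2 mM glutamine, streptomycin and penicillin at 37 °C, 5% CO2. Seeded at 2.5 × 10⁴ cells/well, 24 h, then DMSO-dissolved compounds diluted in medium were added; control wells held 0.1% DMSO final. Exposure 48 h; Alamar Blue added for the last 3 h; fluorescence read at 530–560 nm excitation.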

| Structure (SMILES) | IC50 (Plasmodium falciparum) [µM] | selectivity ratio [1] | IC50 (MRC5) [µM] |
| --- | --- | --- | --- |
| CC1(C)CC2=C(O1)C(=O)c1ccccc1C2=O | > 50 | < 1.1 | 56.1 |
| COc1c(Cl)c(Cl)c(OC)c(C#N)c1C#N | > 50 |  | > 100 |
| O=C1C=C(Nc2ccccc2)C2(CO2)c2ccccc21 (stereo not given) | > 50 | < 2.7 | 135 |
| O=C1C(Cl)=C(Cl)C(=O)C(Cl)=C1Cl [CHLORANIL] | 22.4 | > 4.4 | > 100 |
| CC1(C)CC2=C(O1)C1(CO1)c1ccccc1C2=O (stereo not given) | > 50 | < 1.1 | 55.7 |
| COC1=CC(=O)c2ccccc2C12CO2 (stereo not given) | > 50 | < 2.3 | 116 |
| O=C1C(Cl)=C(Cl)C2(CO2)C(Cl)=C1Cl | 3.95 | 93 | 368 |
| C=CCOC1=CC(=O)c2ccccc2C1=O | 5.18 | 12 | 64.8 |
| NC1=CC(=O)c2ccccc2C12CO2 (stereo not given) | > 50 |  | > 100 |
| CC1(C)CCC2=C(O1)C1(CO1)c1ccccc1C2=O (stereo not given) | 3.71 | > 27 | > 100 |
| CC1(C)CCC2=C(O1)C(=O)c1ccccc1C2=O [ALPHA-LAPACHONE] | > 50 |  | > 100 |
| O=C1C=C(Nc2ccccc2)C(=O)c2ccccc21 | 6.3 | > 15 | > 100 |
| COC1=CC(=O)c2ccccc2C1=O [2-Methoxy-1,4-naphthoquinone] | > 50 | < 0.1 | 5.2 |
| N#CC1=C(C#N)C(=O)C(Cl)=C(Cl)C1=O | > 50 |  | > 100 |
| NC1=CC(=O)c2ccccc2C1=O | 5.14 | 63 | 322 |
| C=CCOC1=CC(=O)c2ccccc2C12CO2 (stereo not given) | > 50 | < 0.53 | 26.4 |
| O=C1C(Cl)=C(Cl)C2(CO2)c2ccccc21 (stereo not given) | 6.22 | 15 | 92.5 |
| O=C1C(Cl)=C(Cl)C(=O)c2ccccc21 [Dichlon] | 13.9 | 7.2 | 98.2 |
